Results: the RNAGym collection of RNA variant scans (doi:10.1126/science.aae0568)
Variants at the floor of the assay were thinned out.

B1: tRNA (parent)
chain: GUUCCGUUGGCGUAAUGGUAACGCGUCUCCCUCCUAAGGAGAAGACUGCGGGUUCGAGUCCCGUACGGAACG

Variants of: B1
Assay: yeast fitness relative to wild type (ratio to wild type); higher = fitter; tRNA-Arg(CCU), competitive growth, 37 C, YPD
Method in brief: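 The tRNA-Arg(CCU) gene variants were made by chemical synthesis with a 3% per-site mutation rate at 69 sites and inserted at the native genomic locus of Saccharomyces cerevisiae. After pooling, the strains were competed in YPD at 37°C for 24 hours in six parallel replicates. Gene amplicons from the start population and each end population were read by 100-nucleotide paired-end sequencing, and Darwinian fitness relative to wild type was taken from genotype frequency changes. Genotypes needed ≥ 100 starting reads, and estimates < 0.5 were set to 0.5.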

Point of comparison: GUUCCGUUGGCGUAAUGGUAACGCGUAUCCCUCCUAAGGAGAAGACUGCGGGUUCGGGUCCCGUACGGAACG, yeast fitness 0.787. Against it:
- GUUCCGUUGGCGUAAUGGUAACGCGUAUCCCUCCUAAGGAGACUACUGCGGGUUCGAGUCCCGUACGGAACG — lower, 0.514
- GUUCCGUUGGCGUAAUGGUAACGCGUAUCCCUCCUAAGGAGACGACCGCGGGUUCGAGUCCCGUACGGAACG — lower, 0.594
- GUUCCGUUGGCGUAAUGGUAACGCGUAUCCCUCCUAAGGAGAGGACUGCGGGUUCGAGUCCCGUACGGAACG — lower, 0.778
- GUUCCGUUGGCGUAAUGGUAACGCGUAUCCCUCCUAAGGAGAUGACUGCGGGUUCGAGUCCCGUACGGAACG — higher, 1.03
- GUUCCGUUGGCGUAAUGGUAACGCGUAUCCCUCCUAAGGAGAAGCCUGCGGGUUCGAGUCCCGUACGGAACG — higher, 0.796
- GUUCCGUUGGCGUAAUGGUAACGCGUAUCCCUCCUAAGGAGAAGCCUGAGGGUUCGAGUCUCGUACGGAACG — lower, ≤ 0.5
- GUUCCGUUGGCGUAAUGGUAACGCGUAUCCCUCCUAAGGAGAAGCCUGCCGGUUCGAGUCCCGUCCGGAACG — lower, ≤ 0.5
- GUUCCGUUGGCGUAAUGGUAACGCGUAUCCCUCCUAAGGAGAAGCCUGCGGGUUCCAGUUCCGUACGUAACG — lower, ≤ 0.5
- GUUCCGUUGGCGUAAUGGUAACGCGUAUCCCUCCUAAGGAGAAGCCUGCGGGUUCGAGUCCCGUACGAAACG — lower, 0.619
- GUUCCGUUGGCGUAAUGGUAACGCGUAUCCCUCCUAAGGAGAAGGCUGCGGGUUCGAGUCCCGUACGGAACG — higher, 0.874
- GUUCCGUUGGCGUAAUGGUAACGCGUAUCCCUCCUAAGGAGAAGGCUGCGGGUUCGAGUCCCGUACGCAACG — lower, ≤ 0.5
- GUUCCGUUGGCGUAAUGGUAACGCGUAUCCCUCCUAAGGAGAAGUCUGCGGGUUCGAGUGCCGUUCGGAACG — lower, 0.54
- GUUCCGUUGGCGUAAUGGUAACGCGUAUCCCUCCUAAGGAGAAGUCUGCGGGUUCAAGUUCCGUACGGAACG — lower, ≤ 0.5
- GUUCCGUUGGCGUAAUGGUAACGCGUAUCCCUCCUAAGGAGAAGACUGCGGGUUCGCGUCCCGUACGGAACG — lower, 0.669
- GUUCCGUUGGCGUAAUGGUAACGCGUAUCCCUCCUAAGGAGAAGACUGCGGGUUCGUGUCCCGUACGGAACG — lower, 0.737
- GUUCCGUUGGCGUAAUGGUAACGCGUAUCCCUCCUAAGGAGAAGACUGCGGGUUCGAGUCCCGUCCGGAACG — higher, 0.878
- GUUCCGUUGGCGUAAUGGUAACGCGUAUCCCUCCUAAGGAGAAGACUGCGGGUUCGAGUCCCGUGCGGAACG — higher, 1.02
- GUUCCGUUGGCGUAAUGGUAACGCGUAUCCCUCCUAAGGAGAAGACUGCGGGUUCGAGUCCCGUUCCGAACG — lower, 0.613
- GUUCCGUUGGCGUAAUGGUAACGCGUAUCCCUCCUAAGGAGAAGACUGCGGGUUCGAGUCCCGUACGGCACG — higher, 0.875
- GUUCCGUUGGCGUAAUGGUAACGCGUAUCCCUCCUAAGGAGAAGACUGCGGGUUCGAGUCCCGUACGGAGCG — higher, 0.857
- GUUCCGUUGGCGUAAUGGUAACGCGUAUACCUCCUAAGGAGAAGACUGCGGGUUCGAGUCCCGUACGGAACG — lower, 0.589
- GUUCCGUUGGCGUAAUGGUAACGCGUAUUCCUCCUAAGGAGAAGACUGCGGGUUCGAGUCCCGUACGGAACG — lower, 0.766
- GUUCCGUUGGCGUAAUGGUAACGCGUAUUCCUCCUAAGGGGAAGACUGCGGGUUCGAGUCCCGUACGGAACG — lower, ≤ 0.5
- GUUCCGUUGGCGUAAUGGUAACGCGUAUUCCUCCUAAGGAGAAGAAUGCGGGUUCGAGUCCCGUACGGAACG — lower, 0.684
- GUUCCGUUGGCGUAAUGGUAACGCGUAUUCCUCCUAAGGAGAAGACUGUGGGUUCGAGUCCCGUACGGAACG — lower, ≤ 0.5
- GUUCCGUUGGCGUAAUGGUAACGCGUAUUCCUCCUAAGGAGAAGACUGCGGGUUCGAGUCUCGUACGGAACG — lower, ≤ 0.5
- GUUCCGUUGGCGUAAUGGUAACGCGUAUCACUCCUAAGGAGACGACUGCGGGUUCGAGUCCGGUACGGAACG — lower, ≤ 0.5
- GUUCCGUUGGCGUAAUGGUAACGCGUAUCACUCCUAAGGAGAAGACUGCGGGUUCGAGUCCCGUAAGGAACG — lower, 0.561
- GUUCCGUUGGCGUAAUGGUAACGCGUAUCACUCCCAAGGAGAAGAGUGCGGGUUCGAGUCCCGUACGGAACG — lower, ≤ 0.5
- GUUCCGUUGGCGUAAUGGUAACGCGUAUCGCUCCUAAGGAGAAGACUGCGGGUUCGAGUCCCGUACGGAACG — lower, 0.634
- GUUCCGUUGGCGUAAUGGUAACGCGUAUCGCUCCUAAGGAGAAGACUGUGGGUUCCAGUCCCGUAUGGAACG — lower, ≤ 0.5
- GUUCCGUUGGCGUAAUGGUAACGCGUAUCUCUCCUAAGGAGAAGACUGCGGGUUCGAGUCCCGUACGGAACG — lower, 0.7
- GUUCCGUUGGCGUAAUGGUAACGCGUAUCUCUCCUAAGGAGAAGACUGCGGGUUCGCGUCCUGUACGGAACG — lower, ≤ 0.5
- GUUCCGUUGGCGUAAUGGUAACGCGUAUCUCUGCUAAGGAGAAGACUGCGGGUUCGAGUCCCGUACGGAACG — lower, 0.634
- GUUCCGUUGGCGUAAUGGUAACGCGUAUCUCUGCUACGGAGAAGACUGCGGGUUCGUGUCCCGUACGGAACG — lower, ≤ 0.5
- GUUCCGUUGGCGUAAUGGUAACGCGUAUCUCUCCUAAGGAGAACACUGCGGGUUCGAGUCCCGUACGGAACG — lower, ≤ 0.5
